From ChEMBL document CHEMBL1156039, “Nonpeptide urotensin-II receptor antagonists: a new ligand class based on piperazino-phthalimide and piperazino-isoindolinone subunits” (J Med Chem, 2009)
Where a SMILES comes first, the peptide text is derived from it. Bridges are numbered along the chain shown (N, C = ends). [ ]: non-standard residue; d: D form. 2Nal = N[C@@H](Cc1ccc2ccccc2c1)C(=O)O

Experiments:
Urotensin-2 receptor [1] = biological target: T1, Urotensin-2 receptor (Homo sapiens, UniProt Q9UKP6); experiment: Displacement of [125I]urotensin 2 from urotensin 2 receptor in human RMS13 cells by scintillation proximity assay; format: cell-based
T1 sequence (Q9UKP6 whole entry): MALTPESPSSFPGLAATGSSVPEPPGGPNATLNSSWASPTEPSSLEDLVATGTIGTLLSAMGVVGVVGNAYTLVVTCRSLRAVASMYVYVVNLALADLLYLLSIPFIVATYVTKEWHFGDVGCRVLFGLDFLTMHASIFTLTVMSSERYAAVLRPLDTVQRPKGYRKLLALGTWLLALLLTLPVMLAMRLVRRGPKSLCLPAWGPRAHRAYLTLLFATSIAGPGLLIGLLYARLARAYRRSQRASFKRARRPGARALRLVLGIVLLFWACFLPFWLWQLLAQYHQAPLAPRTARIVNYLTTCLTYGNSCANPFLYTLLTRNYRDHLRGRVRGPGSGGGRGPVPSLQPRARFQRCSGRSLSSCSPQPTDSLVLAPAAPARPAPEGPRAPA

Urotensin-2 receptor [2] = biological target: T1, Urotensin-2 receptor; experiment: Antagonist activity at urotensin 2 receptor in human RMS13 cells assessed as inhibition of urotensin 2-induced intracellular calcium mobilization after 1 hr by FLIPR assay; format: functional, cell-based
Method in brief: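 Human rhabdomyosarcoma (RMS13) cells expressing endogenous UT. Inhibition of U-II-driven calcium mobilization measured by FLIPR; N = 2-6.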

Urotensin-2 receptor [3] = biological target: T2, Urotensin-2 receptor (Rattus norvegicus, UniProt P49684); experiment: Antagonist activity at rat urotensin 2 receptor expressed in CHOK1 cells assessed as inhibition of urotensin 2-induced intracellular calcium mobilization after 1 hr by FLIPR assay; format: functional, cell-based, CHO-K1
T2 sequence (P49684 whole entry): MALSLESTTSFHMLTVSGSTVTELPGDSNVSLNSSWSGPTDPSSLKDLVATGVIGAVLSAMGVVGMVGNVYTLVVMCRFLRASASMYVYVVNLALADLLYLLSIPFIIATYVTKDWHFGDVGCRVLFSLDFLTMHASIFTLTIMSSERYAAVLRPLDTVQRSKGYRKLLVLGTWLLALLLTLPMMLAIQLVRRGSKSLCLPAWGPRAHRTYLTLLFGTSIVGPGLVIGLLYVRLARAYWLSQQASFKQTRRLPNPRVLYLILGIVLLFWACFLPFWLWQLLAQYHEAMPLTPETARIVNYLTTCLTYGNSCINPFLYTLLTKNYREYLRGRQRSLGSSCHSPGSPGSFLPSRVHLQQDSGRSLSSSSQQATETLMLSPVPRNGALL
Method in brief: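 Stable CHO-K1 line expressing rat UT, selected with G418 and seeded 24 h ahead. Cells loaded with calcium dye for 1 h at 37 °C in HBSS/20 mM HEPES/0.1% BSA/2.5 mM probenecid, pH 7.4. Compound preincubated 10 min, then agonist added: goby U-II 0.1 nM or peptide agonist 0.3 or 1 nM. FLIPR calcium read at 23 °C; N = 2-6.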

Urotensin-2 receptor [4] = biological target: T2, Urotensin-2 receptor; experiment: Antagonist activity at rat urotensin 2 receptor expressed in CHOK1 cells assessed as inhibition of urotensin 2-induced intracellular calcium mobilization after 10 min by FLIPR assay
Urotensin-2 receptor [5] = biological target: T2, Urotensin-2 receptor; experiment: Displacement of [125I]urotensin 2 from rat urotensin 2 receptor expressed in CHOK1 cells by scintillation proximity assay; format: cell-based, CHO-K1
Method in brief: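 Membranes from CHO cells stably expressing rat UT were precoupled to WGA-coated SPA beads (15 μg membrane/mg beads, 30 min, room temperature) in 50 mM Tris-HCl, 5 mM MgCl2, 0.1% BSA, pH 7.4. Final conditions: 1.0 mg beads per well, 0.17 nM [125I]-[Tyr]-rat U-II, and varied compound concentrations, shaken 3 h at 22 °C. Nonspecific binding was defined with 1 μM rat U-II.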

[6] = in the assay text read “after 10 min” for “after 1 hr”

Structure (SMILES)	Ki (Urotensin-2 receptor [1]) [nM]	IC50 (Urotensin-2 receptor [2]) [nM]	IC50 (Urotensin-2 receptor [4]) [nM]	other results
CCN1CCN(c2cccc3c2CN([C@H](CCCNS(=O)(=O)c2cn(C)c(C)n2)c2ccc(OC)c(OC)c2)C3=O)CC1	25	51		IC50 (Urotensin-2 receptor [3]): 23 nM
CCN1CCN(c2cccc3c2CN([C@H](CCCN(C)S(=O)(=O)c2cccs2)c2ccc(OC)c(OC)c2)C3=O)CC1	< 5			
COc1ccc([C@@H](CCCN(C)S(=O)(=O)c2cccs2)N2Cc3c(cccc3N3CCN(C)CC3)C2=O)cc1OC	< 6			
COc1ccc(C(CCNC(=O)OC(C)(C)C)N2C(=O)c3cccc(N4CCN([C@@H](C)c5ccccc5)CC4)c3C2=O)cc1OC (stereo not given in full)	540		110	
CCN1CCN(c2cccc3c2CN([C@H](CCCNC(=O)c2cccs2)c2ccc(OC)c(OC)c2)C3=O)CC1		140		
COc1ccc(C(CNS(=O)(=O)c2cccs2)N2C(=O)c3cccc(N4CCN([C@@H](C)c5ccccc5)CC4)c3C2=O)cc1OC (stereo not given in full)	290			IC50 (Urotensin-2 receptor [3]; [6]): 75 nM
CCN1CCN(c2cccc3c2CN([C@H](CCCNc2cncc(Cl)n2)c2ccc(OC)c(OC)c2)C3=O)CC1	62	500	1	
COc1ccc([C@@H](CCCN(C)S(=O)(=O)c2cccs2)N2Cc3c(cccc3N3CCN(C(C)C)CC3)C2=O)cc1OC		500		
COc1ccc(C(CN)N2C(=O)c3cccc(N4CCN([C@@H](C)c5ccccc5)CC4)c3C2=O)cc1OC (stereo not given in full)	700			IC50 (Urotensin-2 receptor [3]; [6]): 300 nM
CCN1CCN(c2cccc3c2CN([C@H](CCCNc2cncc(OC)n2)c2ccc(OC)c(OC)c2)C3=O)CC1	8	62		IC50 (Urotensin-2 receptor [3]; [6]): 4 nM
COc1ccc([C@@H](CCCNS(C)(=O)=O)N2C(=O)c3cccc(N4CCN([C@H](C)c5ccccc5)CC4)c3C2=O)cc1OC	1400		110	
COc1ccc(C(CCNS(=O)(=O)c2cccs2)N2C(=O)c3cccc(N4CCN([C@H](C)c5ccccc5)CC4)c3C2=O)cc1OC (stereo not given in full)	270		120	
CC(=O)N[C@H]1CSSC[C@@H](C(N)=O)NC(=O)[C@H](Cc2ccc3ccccc3c2)NC(=O)[C@H](CCCCN)NC(=O)[C@H](Cc2c[nH]c3ccccc23)NC(=O)[C@H](Cc2ccccc2)NC1=O (Ac-CFWK[2Nal]C-NH2; disulfide 1-6)				Ki (Urotensin-2 receptor [5]): 0.12 nM; EC50 (Urotensin-2 receptor [3]): 0.54 nM
